Screens (PubChem)
EBNA-1 inhibitor: blocks EBNA-1 binding to DNA; EBNA-1 DNA binding, fluorescence polarization; AID 1950; inhibition, % at 14.8 µM; 300,000 compounds, 0.34% hits; in the data active = inhibition above about 28%
HCV NS3 hel inh: HCV NS3 helicase inhibition. 290,000 compounds, 0.56% hits. inhibition, % at 10.9 µM. NS3 helicase DNA unwinding, Cy5 molecular beacon fluorescence;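 active = inhibition above the mean of all tested compounds plus 3 SD, set per campaign, cut at about 35% in these data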
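Assay system: hepatitis C virus NS3 helicase domain fragment enzyme. Also added: annealed dual-labelled DNA beacon duplex, ATP-started. Timing: 1 h reaction at 25 °C, ATP-initiated. Technique: Cy5 fluorescence at 0 and 60 min, beacon hairpin quenching. Evaluation: % inhibition of unwinding. Replication: one well per compound.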
Fh CTSL1 inh: cathepsin L1 inhibition, PFM18AAP counter-screen; recombinant F. hepatica cathepsin L1, Z-Leu-Arg-MCA fluorescence; inhibition, % at 5.96 µM; 300,000 compounds, 0.49% hits;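 active = inhibition above the mean of all tested compounds plus 3 SD, set per screening campaign, cut at about 17% in these data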
ZTA DNA inh: ZTA (EBV) inhibition in EBNA-1 counter-screen; 320,000 compounds, 0.15% hits; inhibition, % at 11 µM; ZTA-DNA binding, fluorescence polarization; P03206; in the data active = inhibition above about 33%
Target sequence (P03206 whole entry, looked up): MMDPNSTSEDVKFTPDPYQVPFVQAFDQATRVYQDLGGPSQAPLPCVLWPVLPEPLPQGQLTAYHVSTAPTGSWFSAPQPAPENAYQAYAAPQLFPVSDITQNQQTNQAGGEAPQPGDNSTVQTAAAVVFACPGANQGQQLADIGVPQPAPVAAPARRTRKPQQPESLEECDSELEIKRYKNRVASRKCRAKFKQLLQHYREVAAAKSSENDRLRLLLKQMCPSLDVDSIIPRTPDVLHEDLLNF
Large screens that a line does not name were inactive. In the library only some 1.4% were active in any assay of this set; here they are far more common.

Cc1ccccc1-c1coc2cc(O)ccc2c1=O	Fh CTSL1 inh 22.6
CC(C)=NOc1cc(NC(=O)CCl)cc([N+](=O)[O-])c1	Fh CTSL1 inh 79
Cc1ccc(C(C(=O)NC2CCCC2)N(Cc2ccc3c(c2)OCO3)C(=O)Cc2cccs2)cc1 (centres undefined)	none
Cc1noc(C)c1COC(=O)[C@@H](NC(=O)c1ccccc1Cl)C(C)C	none
COc1cccc(NC(C)(C)c2nnnn2-c2c(C)cccc2C)c1	none
CCOc1cc(/C=C2/C(=O)ON=C2C)ccc1OCc1ccccc1	none
COc1ccc(C(=O)Nc2nnc(-c3ccc(F)cc3)s2)c(OC)c1	none (no result: EBNA-1 inhibitor, Fh CTSL1 inh, ZTA DNA inh)
Cc1nn(-c2ccccc2)c(N2CCCC2)c1/C=C1\N=C(c2ccccc2)OC1=O	Fh CTSL1 inh 56.1
COCCn1c(=NC(=O)c2sc3ccccc3c2Cl)sc2cc(S(N)(=O)=O)ccc21	Fh CTSL1 inh 21.8
Cc1ccc(NC(=O)c2ccccc2CCc2ccccc2)c(C)c1	none
CCOC(=O)[C@H]1O[C@@H]1C(=O)N[C@@H](CC(C)C)C(=O)NCCC(C)C	Fh CTSL1 inh 106
Cc1ccc[n+](CC(=O)Nc2ccc([N+](=O)[O-])cc2)c1	Fh CTSL1 inh 31
Cc1ccccc1C(=O)OC1OC(=O)C(Cl)=C1Nc1ccc(C(=O)O)cc1 (centres undefined)	none
O=C(Nc1ccc(N2CCOCC2)cc1)Nc1ccc2nc(-c3ccco3)c(-c3ccco3)nc2c1	none
CC(C)CC(NC(=O)C1CCC(=O)N1)C(=O)NC(CC(C)C)C(=O)N1CCCC1C(N)=O (centres undefined)	Fh CTSL1 inh 17.1
CCn1cc(C(=O)OCC(=O)Nc2c(C)cccc2C)c(=O)c2ccc(C)nc21	none
FC(F)(F)c1cccc(-c2nnc(-c3ccccc3)c(N3CCOCC3)n2)c1	Fh CTSL1 inh 17.4
Brc1cccc(C2Nc3cccc4cccc(c34)N2)c1	none
COc1cc2c(cc1OC)-c1cc3ccc4c(c3c[n+]1CC2)OCO4	Fh CTSL1 inh 51.5
O=C(CCS(=O)(=O)c1ccccc1)NCc1ccccc1	Fh CTSL1 inh 31.4
N=c1c(-c2nc3ccccc3[nH]2)cc(C(=O)c2cccs2)nn1-c1ccc(Cl)cc1	none
O=C(Oc1cccnc1)c1cc(S(=O)(=O)N2CCCCC2)ccc1Cl	none
Cc1cc(Oc2ccccc2)nc(N)n1	none
Cc1cc(C)cc(Oc2coc3cc(O)ccc3c2=O)c1	Fh CTSL1 inh 17.3
COC/C=C/C1=CC2=CC(=O)C(C)(OC(=O)c3cnc4ccccc4n3)C(=O)C2=CN1c1ccccc1 (centres undefined)	none (no result: HCV NS3 hel inh)
CCOC(=O)N1CCC(Nc2c(OCC)c(=O)c2=O)CC1	Fh CTSL1 inh 36.0
O=C(CCc1nc2ccccc2c(=O)[nH]1)NCC(=O)Nc1ccc(F)c(F)c1	none (no result: HCV NS3 hel inh)
O=C(Nc1ccc2oc(-c3ccncc3)nc2c1)c1ccc([N+](=O)[O-])o1	Fh CTSL1 inh 23
COc1ccccc1N(C)S(=O)(=O)c1ccc(C(=O)Nc2nc(C)c(C(C)=O)s2)cc1	none (no result: EBNA-1 inhibitor, HCV NS3 hel inh, Fh CTSL1 inh)
CCNC(=S)NN=C1CCC(C(C)(C)C)CC1 (centres undefined)	none
O=C1C=C(c2ccc(Oc3ccccc3)cc2)C[C@@H](c2ccc(Cl)cc2)C1	none (no result: EBNA-1 inhibitor, HCV NS3 hel inh, Fh CTSL1 inh)
Cc1ccc(C(=O)NC2CCCc3ccccc32)o1 (centres undefined)	Fh CTSL1 inh 76
CCOc1cc(CNc2ccc(N3CCCC3)cc2)cc(Cl)c1OC	EBNA-1 inhibitor 97.5, ZTA DNA inh 158.5
COc1ccc(CNc2oc(-c3cccc4ccccc34)nc2P(=O)(OC)OC)cc1	none
CC(C)CCNC(=O)[C@H](CC(C)C)NC(=O)[C@H]1O[C@@H]1C(=O)O	Fh CTSL1 inh 111
CCOc1ccc2nc(N3CCOCC3)nc(C)c2c1	none
Cc1ccc(C2CC(=O)N3CN(Cc4ccco4)CSC3=C2C#N)cc1 (centres undefined)	none
Cc1cc(OCc2cc(C(=O)N(C)CCOc3ccccc3)no2)cc(C)c1Cl	none
c1ccc(-c2csc3ncnc(N4CCN(Cc5ccc6c(c5)OCO6)CC4)c23)cc1	none
O=C(NC1CCCC1)C1CCC(=O)N1C1CCCCC1 (centres undefined)	none
Cc1cc(-n2cc(Br)c(=O)[nH]c2=O)nc(-c2ccccc2)n1	none
CCc1ccc(S(=O)(=O)/N=C2\C=C(Nc3cccc(C(=O)O)c3)C(=O)c3ccccc32)cc1	Fh CTSL1 inh 50.6
C/C(=N/NC(=O)c1cccs1)c1cccs1	none
CCOC(=O)C1=C(C)C(c2ccc(OC)cc2)NC(=S)N1 (centres undefined)	Fh CTSL1 inh 17
N#CCSc1nc2c(c(C3CC=CCC3)c1C#N)CCC2 (centres undefined)	none
O=C(NCc1ccc(Cl)cc1)c1ccccc1CCc1ccccc1	EBNA-1 inhibitor 31
CCOc1ccc(S(=O)(=O)NCc2cccnc2)cc1NC(=O)c1ccccc1F	none
O=C(Nc1ncc(Cc2ccccc2Cl)s1)c1ccc(-c2cccc([N+](=O)[O-])c2)o1	none
Cc1cccc(OCCCC(=O)NC(C)C)c1	none
CCn1c(=O)c2ccccc2n(Cc2ccc([N+](=O)[O-])cc2)c1=O	none
CCn1cc(C(=O)OCC(=O)NCc2ccccc2Cl)c(=O)c2ccc(C)nc21	Fh CTSL1 inh 16.7
O=C1c2cc(F)ccc2-n2c1nc1ccccc1c2=O	Fh CTSL1 inh 17
CCCCNC(=O)OC(C)CNC(=O)Oc1cccc(C)c1 (centres undefined)	Fh CTSL1 inh 26
COc1ccc(-c2cc3c(=O)n(CC(=O)NCCCN4CCC(Cc5ccccc5)CC4)ncn3n2)cc1	Fh CTSL1 inh 19.6
Cc1ccc(NC2=C(Cl)C(=O)OC2OC(=O)c2ccco2)c(C)c1 (centres undefined)	Fh CTSL1 inh 48
O=C(CSc1nnc(-c2cccnc2)n1Cc1ccccc1)NCc1ccccc1	none
COc1cccc(-c2noc(C(C)n3nc(C)c([N+](=O)[O-])c3C)n2)c1 (centres undefined)	Fh CTSL1 inh 18.3
Clc1ccc(Nc2nc(NCCN3CCOCC3)nc(N3CCOCC3)n2)cc1	Fh CTSL1 inh 18.5
COc1ccc(CN(CCC(c2ccccc2)c2ccc(OC(C)C)cc2)C(=O)CCl)cc1OC (centres undefined)	Fh CTSL1 inh 36.4
CC(=O)NC1=NN(C(C)=O)C(C)(c2ccccc2)S1 (centres undefined)	none
Cc1oc(=O)c(NC(=O)c2ccccc2)cc1C(=O)c1ccccc1	Fh CTSL1 inh 34.9
Cc1oc(/N=C/c2ccccc2O)c(C#N)c1C	none
NC(=S)N/N=C/c1ccccc1OCCSc1ccc(Cl)cc1	Fh CTSL1 inh 24.6
COc1ccc(OC)c(CN2CCC(C(=O)N3CCOCC3)CC2)c1	none
Cc1ccccc1OCCN1C(=O)c2ccccc2C1=O	none
O=c1c2c3c(sc2n(CCN2CCCCC2)c(=O)n1Cc1ccco1)CCCCC3	none
CC(C(=O)Nc1ccc(C(=O)O)c(O)c1)N1C(=O)/C(=C\c2ccco2)SC1=S (centres undefined)	none
CC1CN(CCCCOc2ccc(Cl)c3ccccc23)CC(C)O1 (centres undefined)	none
CCOC(=O)c1c(C)oc(/N=C/c2ccccc2O)c1C#N	Fh CTSL1 inh 17
COc1ccccc1-n1nc(C(=O)Nc2ccc3c(c2)OCO3)c2ccccc2c1=O	none
CC(C)c1onc(C(=O)NCc2cccs2)c1[N+](=O)[O-]	Fh CTSL1 inh 22.6
Cc1ccc(C)c(NC2=C(Cl)C(=O)OC2OC(=O)c2ccco2)c1 (centres undefined)	none
CCOC(=O)C1=C(C)C(c2ccc(OC)cc2)NC(=O)N1 (centres undefined)	none
CCOC(=O)Nc1ccc2c(c1)N(C(=O)CCN(CC)CC)c1ccccc1S2=O (centres undefined)	Fh CTSL1 inh 16.6
COCCNc1nnc(SCC(=O)Nc2cc(C)on2)s1	none (no result: EBNA-1 inhibitor, HCV NS3 hel inh, Fh CTSL1 inh)
COc1ccc(CN=Cc2c(O)[nH]c3ccccc23)cc1	Fh CTSL1 inh 21
Oc1ccc(Cl)cc1C=Nc1ccccc1Br	none
